Activity calls are given as the source filed them. The rule behind the calls is not given here.

As usually defined, the IC50 is the concentration that gives 50% inhibition.

Assay [1] relates to Jurkat. Nature of the assay: Inhibition of heat-induced HSP70 expression in human Jurkat cells at 50 ug/mL treated for 1 hr before heat induction by Western blot. Format: functional, cell-based.
A short description of assay [2]: Inhibition of CK2 assessed as level of ATP utilized by luciferase-based bioluminescence assay.
A short description of assay [3]: Inhibition of CAMK2 assessed as level of ATP utilized by luciferase-based bioluminescence assay.
The target of assay [4] is Heat shock protein beta-1 (Homo sapiens) (UniProt P04792). Put plainly: Enhancement of HSP27 Ser78 phosphorylation in human HeLa cells at 50 ug/mL treated for 1 hr. Format: cell-based. The method in brief:
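HeLa cells in DMEM + 10% calf serum, exponentially growing, exposed 1 h to 50 μg/ml compound; total cell extracts probed by Western blot with rabbit antibody to human HSP27 phospho-Ser78, alkaline phosphatase-conjugated goat anti-rabbit secondary, colorimetric detection.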

In assay [5] the test system is HeLa. Put plainly: Inhibition of heat-induced increase in nuclear HSF1 protein phosphorylation in human HeLa cells assessed as decrease in protein mobility at 50 ug/mL treated for 1 hr before heat induction by EMSA. The assay is classed as functional, cell-based. The method in brief: (§1)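 Cells were pretreated with compound for 1 h, then heat-shocked at 43 °C for 30 min. Nuclear extracts, the same ones prepared for EMSA, were analysed by Western blot with rabbit anti-HSF1 and goat anti-rabbit HRP, with chemiluminescent detection. Nuclear HSF1 level was read from band intensity. The phosphorylation state was read as reduced gel mobility of the HSF1 band.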

The subject of assay [6] is HeLa. Put plainly: Inhibition of heat-induced increase in nuclear HSF1 protein level in human HeLa cells at 50 ug/mL treated for 1 hr before heat induction by Western blot. Format: functional, cell-based. Summed up:
as §1

Assay [7] has as its system Jurkat. Nature of the assay: Inhibition of heat-induced increase in nuclear HSF1 protein phosphorylation in human Jurkat cells assessed as decrease in protein mobility at 50 ug/mL treated for 1 hr before heat induction by EMSA. Format: functional, cell-based. The method in brief: as §1
Assay [8] concerns Jurkat. Put plainly: Inhibition of heat-induced increase in nuclear HSF1 protein level in human Jurkat cells at 50 ug/mL treated for 1 hr before heat induction by Western blot. Format: functional, cell-based. The method in brief:
as §1
A general note: In western blotting, separated proteins are transferred to a membrane and probed.

Chain of Heat shock protein beta-1 (Homo sapiens) (P04792 whole entry): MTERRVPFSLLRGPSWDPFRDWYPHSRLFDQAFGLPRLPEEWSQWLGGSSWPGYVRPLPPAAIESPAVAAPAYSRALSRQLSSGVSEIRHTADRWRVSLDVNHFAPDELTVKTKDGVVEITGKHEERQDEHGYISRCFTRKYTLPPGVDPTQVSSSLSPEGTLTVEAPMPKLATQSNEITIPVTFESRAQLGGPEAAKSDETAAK

As to `COc1cc(-c2oc3cc(O)cc(O)c3c(=O)c2O)ccc1O` [ISORHAMNETIN], the result in the assay with Jurkat [1] was Active. Besides, the IC50 was 0.5 µM in assay [2] and 0.91 µM in assay [3]. The result in assay [4] was inactive.
As to `O=c1c(O)c(-c2ccc(O)c(O)c2)oc2cc(O)cc(O)c12` [QUERCETIN], the outcome (in the assay on HeLa [5]; in the assay on Jurkat [1]; in the assay on Jurkat [7]; in assay [4]) was Active. The outcome in the assay on HeLa [6] and in the assay on Jurkat [8] was inactive. Further, the IC50 was determined as 5.6 µM in assay [2] and 3.3 µM in assay [3].
Regarding `COc1ccc(-c2oc3cc(O)cc(O)c3c(=O)c2O)cc1O` [TAMARIXETIN], the IC50 in assay [2] was more than 100 µM; in assay [3] it was 16.4 µM. In addition, the outcome in assay [4] was inactive.
In the case of `COC(=O)COc1cc(O)c2c(=O)c(O)c(-c3ccc(O)c(O)c3)oc2c1`, the outcome (with Jurkat [1]; in assay [4]) was Active. Moreover, the IC50 in assay [2] came out at 0.85 µM; in assay [3], 9.1 µM.
Consider `COC(=O)COc1cc(O)cc2oc(-c3ccc(O)c(O)c3)c(O)c(=O)c12`, for which the outcome (in the assay on Jurkat [1]; in assay [4]) was inactive. Also, the half-inhibitory concentration (IC50) in assay [2] is more than 100 µM; in assay [3], 69 µM.
Regarding `COC(=O)COc1cc(-c2oc3cc(O)cc(O)c3c(=O)c2O)ccc1O`, the outcome in the assay on Jurkat [1] was Active. Moreover, the 50% inhibitory concentration (IC50) in assay [2] was found to be 53 µM; in assay [3], 6.3 µM. The result in assay [4] was inactive.
On to `COc1cc(O)c2c(=O)c(O)c(-c3ccc(O)c(O)c3)oc2c1` [RHAMNETIN], for which the outcome (in the assay with Jurkat [1]; in assay [4]) was Active. Moreover, the IC50 in assay [2] came out at 9.7 µM; in assay [3] it was 8.9 µM.
As to `COc1cc(O)cc2oc(-c3ccc(O)c(O)c3)c(O)c(=O)c12`, the outcome (in the assay on Jurkat [1]; in assay [4]) was inactive. The IC50 in assay [2] is more than 100 µM; in assay [3] it was 4 µM.
For `O=C(O)COc1cc(O)c2c(=O)c(O)c(-c3ccc(O)c(O)c3)oc2c1`, the outcome (in the assay with Jurkat [1]; in assay [4]) was inactive. The IC50 is 9.7 µM in assay [2] and 9.3 µM in assay [3].
For `COc1c(-c2ccc(O)c(O)c2)oc2cc(O)cc(O)c2c1=O` [3-O-METHYLQUERCETIN], the outcome (in the assay on Jurkat [1]; in assay [4]) was inactive. Also, the IC50 in assay [2] was 0.83 µM; in assay [3], more than 100 µM.
In the case of `O=C(O)COc1c(-c2ccc(O)c(O)c2)oc2cc(O)cc(O)c2c1=O`, the outcome (in the assay with Jurkat [1]; in assay [4]) was inactive. In addition, the half-maximal inhibitory concentration (IC50) is 2.45 µM in assay [2] and more than 100 µM in assay [3].

(Values after ChEMBL document CHEMBL1153987 (J Med Chem, 2009).)
